This is a sample that favours compounds with a hit; in the whole collection about 1.9% have one here.
aDG glyco act = alpha-DG glycosylation activation; Pro5-aDG cells, alpha-DG glycosylation AlphaScreen (IIH6); 0% Pro5, 100% B10-LARGE cell signal; activation, % at 10 µM; hit rate 0.22% among 360,000; AID 624168;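 active = activation of at least 8% versus controls, or a plate z-score of at least 8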;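 also: Pro5 are CHO cells carrying HIG-tagged alpha-DG that lacks glycosylation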
Vif inh = HIV Vif inhibition. HEK293T cells, Vif self-association by quenched fluorescence, imaging, 24 h. inhibition, % at 7.49 µM. hit rate 0.35% among 340,000. AID 602346; in the data active = inhibition above about 50%, passing the limit was not always enough
MsrA inh = bovine MsrA inhibition; AID 651718; purified bovine MsrA, absorbance read-out; inhibition, % at 15.5 µM; hit rate 0.75% among 360,000; in the data active = inhibition above about 4.5%;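 also: 0% = vehicle wells with enzyme and 100% = reference inhibitor wells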
UCH37 inh = human UCH37 deubiquitinating enzyme inhibition; Q9Y5K5; purified proteasome/UCH37, Ub-AMC cleavage fluorescence; inhibition, % (test concentration not listed); hit rate 0.33% among 330,000; AID 588478;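 active = mean inhibition over replicate wells above about 20%, limit read from the data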;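 also: 0% = compound-free wells with enzyme and 100% = wells lacking proteasome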
Target sequence (Q9Y5K5 whole entry, looked up): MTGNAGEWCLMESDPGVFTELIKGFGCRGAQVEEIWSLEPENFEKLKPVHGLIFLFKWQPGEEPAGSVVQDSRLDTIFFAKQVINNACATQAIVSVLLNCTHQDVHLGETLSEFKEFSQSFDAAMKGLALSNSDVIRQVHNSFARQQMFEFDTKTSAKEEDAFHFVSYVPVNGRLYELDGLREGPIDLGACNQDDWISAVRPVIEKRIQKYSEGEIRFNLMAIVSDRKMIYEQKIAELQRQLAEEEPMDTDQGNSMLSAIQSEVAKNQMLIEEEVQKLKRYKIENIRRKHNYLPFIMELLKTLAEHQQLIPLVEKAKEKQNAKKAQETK
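Material: Human UCH37 enzyme supplied as purified proteasome complex | Schedule: 30 min compound-proteasome preincubation then 25 min substrate reaction, room temperature | Detection: AMC fluorescence from Ub-AMC cleavage, excitation 355 nm, emission 460 nm | Benchmarks: Wells without proteasome as full block, compound-free enzyme plus substrate as uninhibited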
N-glyco inh = N-linked glycosylation inhibition; hit rate 0.23% among 360,000; D54 ERlucT glycosylation luciferase reporter, 24 h; percent of 100 nM tunicamycin response; reporter increase, % at 12.5 µM;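 active = mean luciferase reporter signal, scaled so untreated is 0 and the glycosylation-blocking control 100, at or above a set limit in every replicate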;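 also: luciferase carries N-glycosylation sites so blocking glycosylation raises the light; 0% = median of neutral control wells and 100% = median of 100 nM tunicamycin wells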
bovine MsrA act = activators of bovine methionine sulfoxide reductase A | activation, % at 10.6 µM | purified bovine MsrA, absorbance read-out | hit rate 0.3% among 360,000; in the data active = activation above about 7.5%;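 also: 0% = vehicle and 100% = reference activator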
* = called active by the depositor; i = inactive; x = no result shown; ! = not active in a repeat.

SMILES | aDG glyco act | Vif inh | MsrA inh | UCH37 inh | N-glyco inh | bovine MsrA act
COCCNC(=S)N1CCc2cc(OC)c(OC)cc2C1COc1ccc(F)cc1 (stereo unspecified) | 0 | 0 | 0 | 2 | -3 | -4
Cc1ccc(S(=O)(=O)Oc2ccccc2C=NNC(=O)c2nn(C)cc2[N+](=O)[O-])cc1 | x | x | x | 0 | x | x
CCCNc1nc2ccccc2n2c(C)nnc12 | 0 | -5 | -1 | 1 | 40* | -6
Cc1ccc(NC(=O)c2ccc(OCc3c(C)noc3C)cc2)cc1C | 0 | -18 | 0 | 1 | -6 | -6
CCN(CC)CCN1C(=O)c2cccc3cc(N)cc(c23)C1=O | 0 | 25 | 2 | 4 | 60* | -14
COc1ccc(CC2NCCC3=CC(=O)CCC32)cc1O (stereo unspecified) | 0 | 146* | 1 | -1 | 2 | -2
N#CCC(=O)NN=Cc1cc([N+](=O)[O-])ccc1N1CCCC1 | x | x | x | 4 | x | x
CCN(C(=O)COc1ccc(C)cc1OC)c1cccc2ccccc12 | 0 | 57* | 3 | 3 | -1 | -3
Cn1nc(C(F)(F)F)c(/C=N/OC(=O)c2ccccc2)c1SCc1ccccc1Cl | 0 | -1 | -1 | x | 55* | -1
O=C(/C=C/c1ccc([N+](=O)[O-])s1)N1CCCCC1 | 4 | 7 | 2 | 11 | 39* | -1
Oc1c(Br)cc(/C=N/n2c(-c3ccccc3)n[nH]c2=S)cc1Br | 0 | -1 | 3 | x | 0 | 2
O=C1CCCC(O)=C1C=Nc1ccc(O)cc1 | 2 | 20 | 4.6* | 4 | 3 | -4
Cc1ccccc1Nc1n[nH]c(C)c1[N+](=O)[O-] | 0 | -2 | 2 | 4 | 3 | -4
COC(=O)c1sc(NC(=O)c2cc(C)on2)nc1C | 0 | 0 | 3 | 12 | 1 | -4
O=C(O)CSC1CC(=O)N(c2ccc(Cl)cc2)C1=O (stereo unspecified) | 0 | 4 | 0 | 1 | 0 | -13
CC(=NNC(=S)NC(C)C)c1ccco1 | x | x | x | 4 | x | x
CC(O)CN(C)CC/C=C1/c2ccccc2CSc2ccccc21 (stereo unspecified) | 1 | 86* | 0 | 2 | -4 | -2
Cc1cc(C(=O)NCC(=O)O)c(C)o1 | 0 | 115* | 0 | 0 | 1 | -2
Cc1cc2c(N=O)c(NO)ccc2[nH]1 | 1 | 54* | x | 7 | 11 | -2
COc1ccc(C=N/N=C2/NC(=O)C(c3ccccc3)S2)c(OC)c1 (stereo unspecified) | x | x | x | 10 | x | x
Cc1ccc(C(=O)Nc2ccc([N+](=O)[O-])cn2)o1 | 0 | -2 | 4.6* | 7 | 0 | -3
c1ccc(Cc2nnc(Sc3ccccc3)c3ccccc23)cc1 | 0 | 23 | -1 | 5 | 36* | -2
c1ccc(-c2cc(-c3nnc4n3N=C(c3ccc5ccccc5c3)CS4)[nH]n2)cc1 | 0 | x | 3 | 9 | 46* | 0
Cc1nc2ccccc2c(=O)n1N=Cc1cn(-c2ccccc2)nc1-c1cccs1 | x | x | x | 1 | x | x
Cc1cc(C(F)(F)F)nn1CC(=O)N(C)c1ccccc1 | 0 | -2 | 0 | 0 | 1 | 3
SMILES | aDG glyco act | Vif inh | MsrA inh | UCH37 inh | N-glyco inh | bovine MsrA act
N#CC(=Cc1ccccn1)c1nc(-c2ccc(Cl)cc2)cs1 | 0 | 103* | 0 | x | 42* | -2
CCN(CC)c1ccc(/C=N/NC(=O)c2cccc(S(=O)(=O)N3CCOCC3)c2)c(O)c1 | 0 | -2 | 4 | x | -11 | -3
O=[N+]([O-])/C=C/c1cn(Cc2ccc(Cl)cc2)c2ccccc12 | 0 | 1 | 0 | 20* | -9 | -5
COc1cc2c(cc1OC)C(c1ccccc1)N(C(=O)c1ccccc1)CC2 (stereo unspecified) | 0 | -7 | -1 | 4 | 34* | -1
CSc1n[nH]c(NC2=CC(=O)CCC2)n1 | 0 | 59* | 2 | 2 | 3 | -5
O=C(NN=Cc1ccc2c(c1)OCO2)c1ccc(Br)o1 | x | x | x | -16 | x | x
Cc1cccc(C=NNc2ccc3ccccc3n2)c1 | x | x | x | -9 | x | x
CCOC(=O)CC(C)=NNC(=O)c1cccs1 | x | x | x | 1 | x | x
O=C(COC(=O)Cc1ccc(Cl)cc1)NCc1ccc(Cl)cc1 | 2 | x | 0 | x | 0 | -12
CCCOC(=O)/C(=C\C=C\c1ccccc1)NC(=O)c1ccccc1 | 0 | 5 | 2 | 2 | 0 | -16
COc1cccc(/C(O)=C2/C(=O)C(=O)N(CCCN3CCOCC3)C2c2ccncc2)c1 (stereo unspecified) | 0 | -7 | 3 | 20* | 2 | 0
CCOC(=O)c1c(NC(=O)C(=O)N/N=C/c2ccc(OCC)cc2)sc2c1CCCCC2 | 0 | -10 | -1 | x | 0 | -4
COc1ccc(S(=O)(=O)NCC(=O)N(CC(=O)NCC2CCCO2)Cc2ccccc2)cc1 (stereo unspecified) | 0 | 71* | 0 | -1 | -1 | -3
COc1ccc(OC)c2[nH]c(C(=O)NN=Cc3ccccc3O)cc12 | x | x | x | -12 | x | x
COC(=O)C(C(=O)OC)C(C[N+](=O)[O-])c1ccc(OC)cc1 (stereo unspecified) | 0 | 1 | -1 | 1 | 4 | -5
COc1cc(C=NNc2nc(C)nc3c2cnn3-c2ccccc2)ccc1O | x | x | x | -59 | x | x
N#Cc1cc2c(=O)n3ccccc3nc2n(-c2ccccc2Cl)c1=O | 0 | 154* | 2 | i | 11 | 0
N/C(=N\OC(=O)COc1ccc(Cl)cc1Cl)c1ccccn1 | 1 | -1 | 1 | 5 | -17 | -8
CC(=O)Oc1cc(C(=O)OCC(=O)NC23CC4CC(CC(C4)C2)C3)cc(OC(C)=O)c1OC(C)=O | 0 | 67* | 0 | 3 | -5 | -6
CC[C@H](C)C(=O)O[C@H]1C[C@@H](C)C=C2C=C[C@H](C)[C@H](CC[C@@H]3C[C@@H](O)CC(=O)O3)[C@H]21 | 0 | 3 | -1 | 4 | 69*! | -6
O=C(Nc1ccc(F)c(Cl)c1)c1csc([C@H]2C[C@H](O)[C@@H](CO)O2)n1 | 0 | 54* | 3 | x | -2 | -2
N#Cc1ccc(-c2ccccc2)nc1SCC(=O)c1cccc(Cl)c1 | 0 | i | 0 | -6 | 0 | -5
O=C1c2cccc3c(N4CCCCC4)ccc(c23)C(=O)N1c1cccc(O)c1 | 1 | 185* | -1 | -4 | -5 | -3
O=C(NN=Cc1ccncc1)c1ccc(-n2cccc2)cc1 | x | x | x | 2 | x | x
CC1C=CC(C)C(C(=O)c2ccccc2)C1C(=O)c1ccccc1 (stereo unspecified) | 0 | -1 | 1 | x | -5 | -2
COc1cccc(N2CCN(S(=O)(=O)c3cc4c(cc3C)N(C)CCO4)CC2)c1 | 0 | 76* | 0 | 3 | 1 | -8
COc1ccc2c(c1)OC[C@H]1[C@H]2N2C(=O)c3cc(C)ccc3NC(=O)[C@@]2(C)[C@H]1c1ccccc1 | 0 | -6 | x | x | 39* | 0

High-throughput results (PubChem)
